Reference: publication PMC4233149 (Clinical cancer research : an official journal of the …, 2014)
Marks after values point to notes of the source that are not given here.

Experiment: Phase I safety and tolerability, weekly
Format: in vivo, human
Outline: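 Oral weekly dose escalation followed a 3+3 design (planned 90, 135, 200, 300mg, intermediate doses allowed), then a modified toxicity-probability-interval confirmation stage. A DLT was any drug-related CTCAE v3.0 ≥G4 hematological, ≥G3 febrile neutropenia or ≥G3 non-hematological toxicity. Safety visits, glucose, C-peptide and HbA1c monitoring followed a fixed schedule; AEs were graded by CTCAE v3.0.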

[1] = 200mg QW, G3, cycle 1, dose-limiting toxicity

NC1(c2ccc(-c3nc4ccn5c(=O)[nH]nc5c4cc3-c3ccccc3)cc2)CCC1 [MK-2206]
Diarrhea, number of AEs (200mg QW, G3, cycle 1): 0 (0) | Dry skin, number of AEs (200mg QW, G3, cycle 1): 0 (0) | Dysgeusia, number of AEs (200mg QW, G3, cycle 1): 0 (0) | Fatigue, number of AEs (200mg QW, G3, cycle 1): 0 (0) | Nausea, number of AEs (200mg QW, G3, cycle 1): 0 (0) | Pruritus, number of AEs (200mg QW, G3, cycle 1): 0 (0) | Stomatitis, number of AEs (200mg QW, G3, cycle 1): 0 (0) | Vomiting, number of AEs (200mg QW, G3, cycle 1): 0 (0) | Dermatitis acneiform, number of AEs [1]: 1^c (1) | Rash (all rash terms collated), number of AEs [1]: 3^c (3) | Anorexia, number of AEs (250mg QW, G1, all cycles): 0 (0) | Dermatitis acneiform, number of AEs (250mg QW, G1, all cycles): 0 (0) | Diarrhea, number of AEs (250mg QW, G1, all cycles): 0 (0) | Dysgeusia, number of AEs (250mg QW, G1, all cycles): 0 (0) | Fatigue, number of AEs (250mg QW, G1, all cycles): 0 (0) | Nausea, number of AEs (250mg QW, G1, all cycles): 0 (0) | Pruritus, number of AEs (250mg QW, G1, all cycles): 0 (0) | Stomatitis, number of AEs (250mg QW, G1, all cycles): 2 | Vomiting, number of AEs (250mg QW, G1, all cycles): 0 (0) | Anorexia, number of AEs (250mg QW, G1, cycle 1): 0 (0) | Dermatitis acneiform, number of AEs (250mg QW, G1, cycle 1): 0 (0) | Diarrhea, number of AEs (250mg QW, G1, cycle 1): 0 (0) | Dysgeusia, number of AEs (250mg QW, G1, cycle 1): 0 (0) | Fatigue, number of AEs (250mg QW, G1, cycle 1): 0 (0) | Nausea, number of AEs (250mg QW, G1, cycle 1): 0 (0) | Pruritus, number of AEs (250mg QW, G1, cycle 1): 0 (0) | Stomatitis, number of AEs (250mg QW, G1, cycle 1): 1 | Vomiting, number of AEs (250mg QW, G1, cycle 1): 0 (0) | Anorexia, number of AEs (250mg QW, G2, all cycles): 0 (0) | Dermatitis acneiform, number of AEs (250mg QW, G2, all cycles): 0 (0) | Diarrhea, number of AEs (250mg QW, G2, all cycles): 0 (0) | Dry skin, number of AEs (250mg QW, G2, all cycles): 0 (0) | Dysgeusia, number of AEs (250mg QW, G2, all cycles): 0 (0) | Fatigue, number of AEs (250mg QW, G2, all cycles): 0 (0) | Nausea, number of AEs (250mg QW, G2, all cycles): 0 (0) | Pruritus, number of AEs (250mg QW, G2, all cycles): 0 (0) | Rash (all rash terms collated), number of AEs (250mg QW, G2, all cycles): 2 | Stomatitis, number of AEs (250mg QW, G2, all cycles): 0 (0) | Vomiting, number of AEs (250mg QW, G2, all cycles): 0 (0) | Anorexia, number of AEs (250mg QW, G2, cycle 1): 0 (0) | Dermatitis acneiform, number of AEs (250mg QW, G2, cycle 1): 0 (0) | Diarrhea, number of AEs (250mg QW, G2, cycle 1): 0 (0) | Dry skin, number of AEs (250mg QW, G2, cycle 1): 0 (0) | Dysgeusia, number of AEs (250mg QW, G2, cycle 1): 0 (0) | Fatigue, number of AEs (250mg QW, G2, cycle 1): 0 (0) | Nausea, number of AEs (250mg QW, G2, cycle 1): 0 (0) | Pruritus, number of AEs (250mg QW, G2, cycle 1): 0 (0) | Rash (all rash terms collated), number of AEs (250mg QW, G2, cycle 1): 1 | Stomatitis, number of AEs (250mg QW, G2, cycle 1): 0 (0) | Vomiting, number of AEs (250mg QW, G2, cycle 1): 0 (0) | Anorexia, number of AEs (250mg QW, G3, all cycles): 0 (0) | Dermatitis acneiform, number of AEs (250mg QW, G3, all cycles): 0 (0) | Diarrhea, number of AEs (250mg QW, G3, all cycles): 0 (0) | Dry skin, number of AEs (250mg QW, G3, all cycles): 0 (0) | Dysgeusia, number of AEs (250mg QW, G3, all cycles): 0 (0) | Fatigue, number of AEs (250mg QW, G3, all cycles): 0 (0) | Nausea, number of AEs (250mg QW, G3, all cycles): 0 (0) | Pruritus, number of AEs (250mg QW, G3, all cycles): 0 (0) | Rash (all rash terms collated), number of AEs (250mg QW, G3, all cycles): 2^c (2) | Stomatitis, number of AEs (250mg QW, G3, all cycles): 0 (0) | Vomiting, number of AEs (250mg QW, G3, all cycles): 0 (0) | Anorexia, number of AEs (250mg QW, G3, cycle 1): 0 (0) | Dermatitis acneiform, number of AEs (250mg QW, G3, cycle 1): 0 (0) | Diarrhea, number of AEs (250mg QW, G3, cycle 1): 0 (0) | Dry skin, number of AEs (250mg QW, G3, cycle 1): 0 (0) | Dysgeusia, number of AEs (250mg QW, G3, cycle 1): 0 (0) | Fatigue, number of AEs (250mg QW, G3, cycle 1): 0 (0) | Nausea, number of AEs (250mg QW, G3, cycle 1): 0 (0) | Pruritus, number of AEs (250mg QW, G3, cycle 1): 0 (0) | Stomatitis, number of AEs (250mg QW, G3, cycle 1): 0 (0) | Vomiting, number of AEs (250mg QW, G3, cycle 1): 0 (0) | Rash (all rash terms collated), number of AEs (250mg QW, G3, cycle 1, dose-limiting toxicity): 2^c (2) | Anorexia, number of AEs (300mg QW, G1, all cycles): 0 (0) | Dermatitis acneiform, number of AEs (300mg QW, G1, all cycles): 0 (0) | Diarrhea, number of AEs (300mg QW, G1, all cycles): 0 (0) | Dry skin, number of AEs (300mg QW, G1, all cycles): 0 (0) | Dysgeusia, number of AEs (300mg QW, G1, all cycles): 1 (1) | Fatigue, number of AEs (300mg QW, G1, all cycles): 1 (1) | Nausea, number of AEs (300mg QW, G1, all cycles): 1 (1) | Pruritus, number of AEs (300mg QW, G1, all cycles): 0 (0) | Stomatitis, number of AEs (300mg QW, G1, all cycles): 0 (0) | Vomiting, number of AEs (300mg QW, G1, all cycles): 0 (0) | Anorexia, number of AEs (300mg QW, G1, cycle 1): 0 (0) | Dermatitis acneiform, number of AEs (300mg QW, G1, cycle 1): 0 (0) | Diarrhea, number of AEs (300mg QW, G1, cycle 1): 0 (0) | Dry skin, number of AEs (300mg QW, G1, cycle 1): 0 (0) | Dysgeusia, number of AEs (300mg QW, G1, cycle 1): 1 (1) | Fatigue, number of AEs (300mg QW, G1, cycle 1): 1 (1) | Nausea, number of AEs (300mg QW, G1, cycle 1): 1 (1) | Pruritus, number of AEs (300mg QW, G1, cycle 1): 0 (0) | Stomatitis, number of AEs (300mg QW, G1, cycle 1): 0 (0) | Vomiting, number of AEs (300mg QW, G1, cycle 1): 0 (0) | Anorexia, number of AEs (300mg QW, G2, all cycles): 0 (0) | Dermatitis acneiform, number of AEs (300mg QW, G2, all cycles): 0 (0) | Diarrhea, number of AEs (300mg QW, G2, all cycles): 0 (0) | Dry skin, number of AEs (300mg QW, G2, all cycles): 0 (0) | Dysgeusia, number of AEs (300mg QW, G2, all cycles): 0 (0) | Fatigue, number of AEs (300mg QW, G2, all cycles): 0 (0) | Nausea, number of AEs (300mg QW, G2, all cycles): 0 (0) | Pruritus, number of AEs (300mg QW, G2, all cycles): 0 (0) | Rash (all rash terms collated), number of AEs (300mg QW, G2, all cycles): 2 (2) | Stomatitis, number of AEs (300mg QW, G2, all cycles): 1 (1) | Vomiting, number of AEs (300mg QW, G2, all cycles): 0 (0) | Anorexia, number of AEs (300mg QW, G2, cycle 1): 0 (0) | Dermatitis acneiform, number of AEs (300mg QW, G2, cycle 1): 0 (0) | Diarrhea, number of AEs (300mg QW, G2, cycle 1): 0 (0) | Dry skin, number of AEs (300mg QW, G2, cycle 1): 0 (0) | Dysgeusia, number of AEs (300mg QW, G2, cycle 1): 0 (0) | Fatigue, number of AEs (300mg QW, G2, cycle 1): 0 (0) | Nausea, number of AEs (300mg QW, G2, cycle 1): 0 (0) | Pruritus, number of AEs (300mg QW, G2, cycle 1): 0 (0) | Rash (all rash terms collated), number of AEs (300mg QW, G2, cycle 1): 2 (2) | Stomatitis, number of AEs (300mg QW, G2, cycle 1): 1 (1) | Vomiting, number of AEs (300mg QW, G2, cycle 1): 0 (0) | Anorexia, number of AEs (300mg QW, G3, all cycles): 0 (0) | Dermatitis acneiform, number of AEs (300mg QW, G3, all cycles): 0 (0) | Diarrhea, number of AEs (300mg QW, G3, all cycles): 0 (0) | Dry skin, number of AEs (300mg QW, G3, all cycles): 0 (0) | Dysgeusia, number of AEs (300mg QW, G3, all cycles): 0 (0) | Fatigue, number of AEs (300mg QW, G3, all cycles): 0 (0) | Nausea, number of AEs (300mg QW, G3, all cycles): 0 (0) | Pruritus, number of AEs (300mg QW, G3, all cycles): 0 (0) | Rash (all rash terms collated), number of AEs (300mg QW, G3, all cycles): 3^c (3) | Stomatitis, number of AEs (300mg QW, G3, all cycles): 0 (0) | Vomiting, number of AEs (300mg QW, G3, all cycles): 0 (0) | Anorexia, number of AEs (300mg QW, G3, cycle 1): 0 (0) | Dermatitis acneiform, number of AEs (300mg QW, G3, cycle 1): 0 (0) | Diarrhea, number of AEs (300mg QW, G3, cycle 1): 0 (0) | Dry skin, number of AEs (300mg QW, G3, cycle 1): 0 (0) | Dysgeusia, number of AEs (300mg QW, G3, cycle 1): 0 (0) | Fatigue, number of AEs (300mg QW, G3, cycle 1): 0 (0) | Nausea, number of AEs (300mg QW, G3, cycle 1): 0 (0) | Pruritus, number of AEs (300mg QW, G3, cycle 1): 0 (0) | Stomatitis, number of AEs (300mg QW, G3, cycle 1): 0 (0) | Vomiting, number of AEs (300mg QW, G3, cycle 1): 0 (0) | Rash (all rash terms collated), number of AEs (300mg QW, G3, cycle 1, dose-limiting toxicity): 3^c (3) | drug-related headaches, patients (QW schedule, 4/33): 12.1% | drug-related increased alanine aminotransferase levels, patients (QW schedule, 4/33): 12.1% | drug-related pruritus, patients (QW schedule, 4/33): 12.1% | C-peptide level increase during first cycle (range) (QW schedule, 4 patients with increase): 65.7%-166.6 | drug-related stomatitis, patients (QW schedule, 5/33): 15.2% | drug-related decreased appetite, patients (QW schedule, 7/33): 21.2% | time to full resolution of DLTs from onset (QW schedule, 7 of 10 patients with DLTs): 1 to 2 weeks | drug-related vomiting, patients (QW schedule, 8/33): 24.2% | drug-related diarrhea, patients (QW schedule, 9/33): 27.3% | drug-related nausea, patients (QW schedule, 9/33): 27.3% | drug-related rash, patients (QW schedule, 14/33): 42.4% | drug-related fatigue, patients (QW schedule, 15/33): 45.5% | elevated blood glucose levels, patients (QW schedule, 19/33): 57.6% | drug-related AEs, patients (QW schedule, 22/33): 66.7% | post-cycle 1 HbA1c values (QW schedule, all patients assessed): < 7% | G1 hyperglycemia, patients (QW schedule, following 1 cycle, 1/33): 3.0% | DLTs resolved with sequelae of dry skin (QW schedule, of 10 patients with DLTs): 3 patients | patients with increased C-peptide levels during first cycle (QW schedule, patients assessed): 4 of 6 | patients who discontinued for drug-related AEs (QW schedule, G3 rash, G3 complete atrioventricular block, G1 rash (n=1 each)): Three
